Holding throughout (type): functional
For test [1], the system named is Plasmodium falciparum. Put plainly: Antimalarial activity against ring stage chloroquine-resistant Plasmodium falciparum W2 preincubated for 48 hrs measured after 48 hrs in presence of 10% human serum by YOYO-1 dye-based FACS analysis. In short, it runs like this: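 Sorbitol-synchronized ring-stage W2 parasites at 0.1% parasitemia grown 48 h in RPMI-1640 + 10% human serum under 3% O2/6% CO2/91% N2 with inhibitors (from 1000× DMSO stocks), no media change. Fixed 48 h in 1% formaldehyde/PBS pH 7.4 at room temperature. Stained with 1 nM YOYO-1 in 0.1% Triton X-100/PBS. Parasitemia read by flow cytometry.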
In general terms: In flow cytometry, cells or beads pass a laser one at a time.

Test [2] in a line: Antioxidant activity assessed as DPPH radical scavenging activity after 20 mins under dark condition by UV-Visible spectrophotometric analysis. In short, it runs like this: (§1)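 Test compounds were made up in ethanol at 1.0, 2.0, 3.0, 4.0 and 5.0 mg/mL (solution concentrations before mixing). 1 mL of each was shaken with 4 mL of 0.1 mM ethanolic DPPH and kept in the dark at room temperature for 20 min. The decrease in A517 was read against an ethanol baseline. A DPPH blank had no compound. Scavenging % = [(Ac − As)/Ac] × 100.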
For orientation: The DPPH test is a chemical assay of radical scavenging.

Test [3] in a line: Antioxidant activity assessed as inhibition of DPPH radical generation at 1 mg/ml after 20 mins under dark condition by UV-Visible spectrophotometric analysis relative to control. In short, it runs like this:
as §1

Test [4] in a line: Antioxidant activity assessed as inhibition of DPPH radical generation at 2 mg/ml after 20 mins under dark condition by UV-Visible spectrophotometric analysis relative to control. In a few lines:
as §1

Test [5] can be described thus: Antioxidant activity assessed as inhibition of DPPH radical generation at 3 mg/ml after 20 mins under dark condition by UV-Visible spectrophotometric analysis relative to control. In a few lines:
as §1

A short description of test [6]: Antioxidant activity assessed as inhibition of DPPH radical generation at 4 mg/ml after 20 mins under dark condition by UV-Visible spectrophotometric analysis relative to control. In a few lines: as §1
Test [7] can be described thus: Antioxidant activity assessed as inhibition of DPPH radical generation at 5 mg/ml after 20 mins under dark condition by UV-Visible spectrophotometric analysis relative to control. In a few lines: as §1
Test [8] can be described thus: Antioxidant activity assessed as inhibition of DPPH radical generation at 0.01 mg/ml after 20 mins under dark condition by UV-Visible spectrophotometric analysis relative to control.
A short description of test [9]: Antioxidant activity assessed as inhibition of DPPH radical generation at 0.02 mg/ml after 20 mins under dark condition by UV-Visible spectrophotometric analysis relative to control.
Test [10] can be described thus: Antioxidant activity assessed as inhibition of DPPH radical generation at 0.03 mg/ml after 20 mins under dark condition by UV-Visible spectrophotometric analysis relative to control.
Test [11] is described as follows: Antioxidant activity assessed as inhibition of DPPH radical generation at 0.04 mg/ml after 20 mins under dark condition by UV-Visible spectrophotometric analysis relative to control.
Test [12] is described as follows: Antioxidant activity assessed as inhibition of DPPH radical generation at 0.05 mg/ml after 20 mins under dark condition by UV-Visible spectrophotometric analysis relative to control.

For orientation: MIC99 means an inhibitory concentration at the 99% level, which refers to growth in some studies and to a panel of isolates in others. As a reminder, the IC50 is the midpoint of a concentration-inhibition curve. Broadly, the inhibition is the percentage by which the read-out fell short of the control. For `CC(=O)c1ccc(NC(=O)C(CC(C)C)N(C(=O)c2ccccc2)S(=O)(=O)c2ccccc2)cc1` (stereo unspecified), the MIC99 in [1] came to 0.26 µM. In addition, the IC50 in test [2] was 3.2 mM. Also, the inhibition in test [3] stood at 27.7%; in [4], 54.2%; in test [5], 40.7%; in [6] it was 46.9%; in test [7] it was 52.2%.
With `CC(=O)c1ccc(NC(=O)C(Cc2ccccc2)N(C(=O)c2ccccc2)S(=O)(=O)c2ccc(C)cc2)cc1` (stereo unspecified), in test [1], the MIC99 was determined as 0.78 µM. Besides, in [2], the IC50 turned out to be 7.6 mM. The inhibition came out at 25.4% in [3]; 32.7% in test [4]; 39.6% in test [5]; 48.5% in [6]; 53.6% in test [7].
For the molecule `CC(=O)c1ccc(NC(=O)C(C(C)C)N(C(=O)c2ccccc2)S(=O)(=O)c2ccccc2)cc1` (stereo unspecified), the MIC99 in test [1] was determined as 1.7 µM. Besides, in [2], the half-maximal inhibitory concentration (IC50) was found to be 13 mM. Moreover, the inhibition in [3] is 32.1%; in test [4] it was 41.3%; in test [5], 47.5%; in test [6], 52.2%; in test [7], 54.2%.
On to `CC(=O)c1ccc(NC(=O)C(Cc2ccccc2)N(C(=O)c2ccccc2)S(=O)(=O)c2ccccc2)cc1` (stereo unspecified), for which the MIC99 in test [1] was found to be 0.9 µM. Further, the concentration for half-maximal inhibition (IC50) in test [2] amounted to 11 mM. Moreover, the inhibition in [3] came to 2.18%; in test [4] it was 4.37%; in [5], 7.21%; in test [6], 9.28%; in test [7] it was 11%.
Turning to `O=C1O[C@H]([C@@H](O)CO)C(O)=C1O` [ASCORBIC ACID], the IC50 in test [2] came to 0.34 mM. The inhibition in test [8] came to 15%; in test [9], 20%; in [10] it was 25%; in test [11], 30%; in test [12], 40%.
`CC(=O)c1ccc(NC(=O)C2CCCN2S(=O)(=O)c2ccccc2)cc1` (stereo unspecified): the MIC99 in test [1] was determined as 0.11 µM. The IC50 in [2] was determined as 69 mM. Moreover, the inhibition in test [3] stood at 22.8%; in [4] it was 25.8%; in test [5], 29.1%; in test [6], 33.4%; in test [7], 35.7%.

(Values after ChEMBL document CHEMBL4033670, “Synthesis, characterization, molecular docking and in vitro antimalarial properties of new carboxamides bearing sulphonamide” (Eur J Med Chem, 2017).)
